Source: article PMC6311382 (Angewandte Chemie (International ed. in English), 2015)

Tests used:
H. pylori HtrA [1] = target: T1, H. pylori HtrA (Helicobacter pylori, UniProt G2J5T2); experiment: 1H STD NMR binding experiment; conditions: 10 μM HtrA
T1 sequence (G2J5T2 18-475): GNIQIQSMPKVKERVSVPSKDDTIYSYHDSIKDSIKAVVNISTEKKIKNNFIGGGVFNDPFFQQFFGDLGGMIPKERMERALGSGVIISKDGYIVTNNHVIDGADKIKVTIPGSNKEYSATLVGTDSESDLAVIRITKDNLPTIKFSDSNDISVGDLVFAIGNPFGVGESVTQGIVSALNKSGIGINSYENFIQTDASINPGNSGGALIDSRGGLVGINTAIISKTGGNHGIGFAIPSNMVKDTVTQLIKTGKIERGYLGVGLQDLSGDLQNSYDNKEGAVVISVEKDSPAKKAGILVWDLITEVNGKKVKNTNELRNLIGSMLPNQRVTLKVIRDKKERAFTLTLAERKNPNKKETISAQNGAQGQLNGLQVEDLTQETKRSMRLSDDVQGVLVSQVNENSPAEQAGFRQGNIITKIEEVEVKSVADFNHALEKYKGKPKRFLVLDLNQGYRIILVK

[2] = assay type: physicochemical; conditions: dynamic light scattering
H. pylori HtrA [3] = target: T1, H. pylori HtrA; experiment: Western blot analysis of recombinant E-cadherin cleavage by HtrA; assay type: biochemical
Outline: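 Recombinant full-length 130 kDa E-cadherin is incubated with H. pylori HtrA and test compound at a range of concentrations. HtrA proteolysis is read by Western blot as generation of the roughly 90 kDa soluble E-cadherin fragment.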

H. pylori HtrA [4] = target: T1, H. pylori HtrA; experiment: SPR binding affinity and kinetics to HtrA
[5] = tested on: wild-type H. pylori transmigration; experiment: Transwell migration assay across polarized MKN-28 epithelial layer; assay type: cell-based, Helicobacter pylori; conditions: 50 μM, 24 h, MKN-28 cells
Outline: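 Wild-type H. pylori crossing a polarized epithelial layer of human gastric adenocarcinoma MKN-28 cells in a transwell system, followed for 24 h with test compound at two concentrations. Transmigrated bacteria are read as colony-forming units. Significance at 24 h is tested by one-way ANOVA (Dunnett) against the untreated control.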

[6] = tested on: wild-type Campylobacter jejuni transmigration; experiment: Transwell migration assay, Campylobacter jejuni; assay type: cell-based; conditions: 50 and 100 μM, 24 h
Outline: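 Transmigration of wild-type Campylobacter jejuni is followed over 24 h with test compound at two concentrations. Bacteria are counted as colony-forming units. N = 3 independent experiments. Significance at 24 h is tested by one-way ANOVA (Dunnett) against the untreated control.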

For `CO[C@@H]1O[C@H](CO)[C@@H](O)[C@H](O)[C@H]1O` [β-methyl-D-glucoside, reference compound], the “saturation transfer / binding to HtrA” value (H. pylori HtrA [1]) was “no saturation transfer”.

With `Cc1ccc(C)n1[C@@H](Cc1ccc(-c2ccc(C(=O)O)o2)cc1)C(=O)O` [Compound 2] the solubility kinetic [2] was over 100 µM, the “proteolytic activity of HtrA” value (H. pylori HtrA [3]; at 50 μM) was “blocked” and the “concentration at which inhibition of E-cadherin cleavage is seen” value (H. pylori HtrA [3]; recombinant E-cadherin) was 10 µM. For the same compound, the koff (H. pylori HtrA [4]) was 1.8 s⁻¹, the “LE (ligand efficiency)” value (H. pylori HtrA [4]; = −1.4 logKD/(number of non-hydrogen atoms)) was 0.24 and the “inhibition of H. pylori transmigration” value [5] was “significant effects”. For the same compound, the “saturation transfer / binding to HtrA” value (H. pylori HtrA [1]) was “direct binding” and the “inhibition of C. jejuni transmigration, compared with H. pylori” value [6] was “strikingly dissimilar outcome”.
